# Screens: PubChem, several laboratories
# Hits are enriched below; roughly 2.6% of the tested compounds scored in any of these assays.
# ASAP1 inh – blocks human ASAP1-stimulated Arf1 GTP hydrolysis | GDP FP detection | inhibition, % at 16.5 µM | hit rate 0.19% among 360,000 | AID 624377; in the data active = inhibition above about 25%;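 also: 0% = vehicle with enzyme and substrate and 100% = no enzyme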
# Target sequence (Q9ULH1 325-724 limits assumed): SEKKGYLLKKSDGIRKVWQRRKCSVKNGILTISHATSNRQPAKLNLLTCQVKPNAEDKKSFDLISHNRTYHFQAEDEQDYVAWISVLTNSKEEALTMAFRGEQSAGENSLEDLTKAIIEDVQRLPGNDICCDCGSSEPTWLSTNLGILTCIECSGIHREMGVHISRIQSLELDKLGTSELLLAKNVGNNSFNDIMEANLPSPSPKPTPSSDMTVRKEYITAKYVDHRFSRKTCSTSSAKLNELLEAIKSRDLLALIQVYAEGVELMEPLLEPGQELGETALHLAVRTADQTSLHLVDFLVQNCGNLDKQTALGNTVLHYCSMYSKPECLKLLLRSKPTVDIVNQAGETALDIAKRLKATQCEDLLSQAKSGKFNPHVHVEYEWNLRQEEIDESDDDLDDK
# esBAF inh – SWI/SNF esBAF complex inhibition; AID 602393; hit rate 2% among 350,000; reporter increase, % at 12.5 µM; mouse ES cells, Bmi1-luciferase knock-in reporter, 24 h; 100% = twice the neutral-well signal; in the data active = activation above about 40%;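 also: 0% = median of the plate's neutral control wells and 100% = double that signal; a rise in the Bmi1 reporter signal indicates esBAF inhibition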
# SMARCA2 activ – increases SMARCA2 function in MMTV reporter cells; MG213 cells, MMTV-luciferase reporter, dexamethasone, overnight; activation, % at 9.1 µM; hit rate 1% among 370,000; AID 652017; in the data active = activation above about 7.8%;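 also: 0% = vehicle wells and 100% = reference activator wells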
# ARFGAP1 inhibitor – inhibits rat ARF GTPase activating protein 1; Q62848; Arfgap1-stimulated ARF1 GTP hydrolysis, GDP FP detection; inhibition, % at 16.5 µM; hit rate 0.26% among 360,000;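 active = inhibition above a per-plate limit, mean inhibition of low control wells plus 3 SD, cut at about 25% in these data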;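 also: 0% = DMSO wells with enzyme and 100% = wells lacking Arfgap1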
# Target sequence (Q62848 1-136 limits assumed): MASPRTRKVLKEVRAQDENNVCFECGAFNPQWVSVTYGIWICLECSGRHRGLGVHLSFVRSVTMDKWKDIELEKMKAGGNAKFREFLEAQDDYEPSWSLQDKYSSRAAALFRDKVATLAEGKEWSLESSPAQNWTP
#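 Assay system: purified rat His6-Arfgap1 residues 1-136 (GAP domain); Reagent: human Δ17 ARF1 bound to GTP; Dosing: 16.5 µM single point, 1.26% DMSO; Times: GTP hydrolysis reaction 2 h at 25 °C; Signal: FP, GDP Alexa 633 tracer displaced from anti-GDP antibody, 620/688 nm; Measure: % inhibition from polarization.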
# SMARCA2 act conf – SMARCA2 activation, confirmation screen. MG213 cells, MMTV-luciferase with dexamethasone, luminescence, overnight; MG213 cells expressing E1A, Rb sequestered; DMSO wells 0%, reference activator 100%. hit rate 30% among 3,500. shares compounds with SMARCA2 activ. activation, % at 9.1 µM;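 active = activation above its plate's cutoff, the mean activation of tested wells plus 3 SD, cut at about 7.9% in these data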
# GAL4-VP16 Luc – counter-screen for SMARCA2 activators: GAL4-VP16 luciferase reporter activation. shares compounds with SMARCA2 activ. HEK293 GAL4-VP16 pG5luc reporter, luciferase luminescence; scaled: DMSO wells 0%, SAHA wells 100%. activation, % at 9.1 µM. hit rate 41% among 3,500;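 active = activation above the solvent-only control well mean plus 3 SD, averaged across control plates, cut at about 5.2% in these data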
# The depositor's hits bear a star; ? = inconclusive; / = no result shown.
SMILES,ASAP1 inh,esBAF inh,SMARCA2 activ,ARFGAP1 inhibitor,SMARCA2 act conf,GAL4-VP16 Luc
COc1ccc(S(=O)(=O)Nc2cccc(SC)c2)cc1C(=O)N1CCOCC1,-4.3,-5.2,9.6*,13.5,0.2,-0.5
Cc1ccc(C(=O)N/C(=C/c2ccc(-c3ccc([N+](=O)[O-])cc3)o2)C(=O)NCCCN(C)C)cc1,-3.6,/,9.5*,-3.0,12.1*,-0.2
Cc1nc(NC(=O)c2ccc(Cl)cc2)sc1Cc1ccc2c(c1)OCO2,5.6,6.3,-4.2,12.9,/,/
Cc1ccc(CC(=O)Nc2cccc([N+](=O)[O-])c2)cc1,-2.1,3.0,0.1,1.4,/,/
c1ccc(-c2nc3ccccc3nc2-c2ccc(CN3CCC(c4nc5ccccc5[nH]4)CC3)cc2)cc1,3.7,/,8.7*,-5.8,-0.2,1.7
CNC(=O)C[C@H]1CC[C@H]2[C@@H](COc3ccc(NC(=O)CC(F)(F)F)cc3C(=O)N2C)O1,/,2.4,/,/,/,/
CC(=O)c1cccc(Nc2cc(C)nc3ccc(C)cc23)c1,-3.7,/,11.3*,-6.3,1.1,-0.3
Cc1noc(C)c1NC(=O)NCC[C@@H]1CC[C@@H](NC(=O)Cc2cccnc2)[C@H](CO)O1,/,0.1,/,/,/,/
CCCc1cc(=O)n2[nH]c(-c3ccc(Br)cc3)cc2n1,-10.8,48.4*,8.2*,-0.2,3.7,9.2*
CN(C)c1ccc(CNn2cnnc2SCc2ccccc2F)cc1,0.7,19.8,10.1*,-0.8,2.0,3.0
Nc1nccnc1C(=O)N/N=C/c1ccco1,7.7,/,9.6*,4.3,1.6,3.4
CCCNC(=O)c1cccc(Br)c1,0.5,/,-2.2,3.7,/,/
CCn1cc(C(=O)N2CCCC(N3CCN(c4ccccc4C)CC3)C2)cn1 (stereo not drawn),-3.8,-6.1,12.4*,7.2,-3.6,0.7
CCOC(=O)C1(Cc2cccc(OC)c2)CCCN(C(=O)c2ccccc2C)C1 (stereo not drawn),11.3,/,2.5,17.4,/,/
Cc1noc(C)c1NC(=O)Nc1ccc2c(c1)C(=O)N([C@@H](C)CO)C[C@H](C)[C@H](CN(C)S(=O)(=O)c1ccccc1)O2,/,-3.7,/,/,/,/
COc1ccc(-n2c(SCC3CNC(=O)O3)nnc2-c2ccc(Cl)cc2)cc1 (stereo not drawn),-3.1,/,11.7*,10.0,1.1,-2.1
CC(=O)Nc1ccc(C(=O)OCCCOC(=O)c2ccc(NC(C)=O)cc2)cc1,3.4,2.2,-2.4,1.2,/,/
Cc1ccc2nc(-c3ccc(NC(=O)CNC4CC4)cc3)sc2c1,15.9,/,10.9*,-2.4,8.5*,10.3*
O=C(C[C@H]1C[C@H]2c3cc(NS(=O)(=O)c4ccc(F)cc4)ccc3O[C@H]2[C@@H](CO)O1)NCc1ccc(Cl)cc1,/,-1.6,/,/,/,/
Cc1ccc(C(=O)CC(C(=O)O)n2ccc(C)n2)cc1 (stereo not drawn),7.6,1.5,8.2*,6.1,-0.9,-0.4
c1ccc(-c2nnc(-c3ccco3)o2)cc1,0.8,39.7,8.4*,2.1,7.2,9.0*
C[C@@H]1CN([C@H](C)CO)C(=O)Cc2cc(NS(=O)(=O)c3cn(C)cn3)ccc2O[C@@H]1CN(C)C(=O)NC1CCCCC1,/,2.3,/,/,/,/
CO[C@@H](CN(C)S(=O)(=O)c1cn(C)cn1)[C@H](C)CN(C(=O)Nc1ccc(C(F)(F)F)cc1)[C@@H](C)CO,/,-3.7,/,/,/,/
C[C@@H]1CN([C@@H](C)CO)C(=O)c2cc(NC(=O)NC3CCCCC3)ccc2O[C@@H](C)CCCCO[C@H]1CN(C)C(=O)Cc1ccccc1,/,7.0,/,/,/,/
COCC(=O)N/N=C\c1ccccc1OC/C=C/c1ccccc1,-0.9,30.4,3.0,-2.5,/,/
SMILES,ASAP1 inh,esBAF inh,SMARCA2 activ,ARFGAP1 inhibitor,SMARCA2 act conf,GAL4-VP16 Luc
Cc1nn2cc(-c3ccc(Cl)cc3)nc2s1,7.5,-2.3,8.7*,8.0,2.5,10.3*
Clc1ccc(SCc2cn3cccnc3n2)cc1,4.2,?,1.3,4.5,/,/
CCNC(=O)C[C@@H]1CC[C@@H]2[C@H](COC[C@H](O)CN2C(=O)c2cccnc2)O1,/,5.2,/,/,/,/
CCCc1nc2c3ccccc3ccn2c1Cc1cccc(Cl)c1,6.0,38.8,4.4,2.7,/,/
Cc1ccnc(NC(=O)Cn2cc([N+](=O)[O-])cn2)c1,10.4,/,16.1*,-3.4,7.4,5.8*
CC(C)NC(=O)Nc1ccc2c(c1)C(=O)N([C@H](C)CO)C[C@H](C)[C@H](CN(C)C(=O)C1CCCCC1)OCCCC[C@H](C)O2,/,1.6,/,/,/,/
Cc1occc1-c1nnc(SCCCC(=O)c2ccc(F)cc2)n1C,-2.6,8.8,-3.6,-8.9,/,/
O=C(NCc1cccnc1)Nc1ccc(Cl)c(Cl)c1,6.7,29.9,8.1*,-2.4,1.0,3.3
Cc1ccc(/C=C/c2nnc(-c3cccc(C)c3)o2)cc1,6.3,52.8*,9.3*,10.6,1.9,1.3
O=C(O)c1cccc(N/N=C/c2cccs2)c1,3.5,/,11.8*,-8.3,5.0,14.3*
CC(C)(C)NC(=O)NC(=O)COc1ccccc1C#N,-3.3,39.8,9.7*,-0.9,3.4,12.2*
Cc1cc(Br)ccc1OCC(=O)NNC(=O)Cc1ccccc1,-2.5,-9.4,8.9*,1.3,-0.8,0.9
CCNc1nc(NCC)nc(SCCOc2ccc(C)cc2)n1,9.8,/,9.6*,4.0,1.4,4.6
COc1ccc(C2=Nn3c(nnc3-c3ccncc3)SC2)cc1OC,-3.0,-12.8,8.6*,3.9,2.8,4.4
O=C(Nc1ccc2nccnc2c1)Nc1ccccc1Cl,2.7,20.3,8.9*,7.6,0.9,6.8*
COC(=O)c1cc(NC(=O)c2c(C)noc2C)ccc1N1CCOCC1,-14.7,-8.0,9.2*,5.5,2.7,0.5
COc1ccc(CCNC(=O)c2cccn2C)cc1,-12.0,50.1*,8.3*,-12.8,5.2,9.7*
Cc1c(/C=N/NC(=O)c2ccc(Br)o2)cnn1C,6.8,/,14.5*,4.0,1.6,0.5
O=C(Cc1ccccc1Cl)Nc1cc(S(=O)(=O)N2CCOCC2)ccc1N1CCOCC1,2.0,-2.3,8.0*,-5.0,4.5,0.4
COCCNC[C@H]1[C@@H](c2ccccc2)[C@@H](CO)N1c1nc(C)c(C)s1,/,3.0,/,/,/,/
COc1ccc(OCC(=O)Nc2ccccc2Cl)cc1,1.5,/,-1.6,13.1,/,/
C[C@@H]1CCCCO[C@H](CN(C)Cc2ccc(C(F)(F)F)cc2)[C@H](C)CN([C@H](C)CO)C(=O)c2cc(NS(=O)(=O)c3ccc(Cl)cc3)ccc2O1,/,-6.3,/,/,/,/
CCCNCc1cc(Cl)c(OCC)c(Cl)c1,-7.7,7.1,9.1*,2.5,-3.9,-1.4
CCOC(=O)CC1C(=O)NCCN1C(=O)c1ccc(C)cc1 (stereo not drawn),-2.3,1.7,-0.2,9.2,/,/
CCN(CC)C(=O)/C=C/c1ccccc1,-1.7,/,3.6,9.5,/,/
CCc1nnc2n1N=C(c1ccc(-c3cc(Cl)ccc3Cl)o1)CS2,12.8,1.5,8.9*,15.7,1.0,1.6
